Only some compounds are listed: those with a hit (about 1.9% of all), similar ones and a draw of the others.
CHRM5 PAM = human M5 muscarinic receptor positive allosteric modulators, primary screen, CHO-K1 cells, Fluo-8 calcium fluorescence. CHO-K1 hM5, ACh EC20 PAM; 0% = ACh EC20, 100% = ACh EC100. Muscarinic acetylcholine receptor M5 (Homo sapiens), P08912. actives 0.3% (n = 360,000). activation, % at 3 µM. AID 624038, 2012;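 active = activation above the run cutoff, the mean activation of all test compounds plus 3 SD, cut at about 18% in these data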
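Assay system – human M5 receptor in CHO-K1 cells · Read-out – % activation, ACh-normalized · Technique – Fluo-8 calcium fluorescence · Dosing – single-point, 3 µM nominal · Incubation – Fluo-8 loading 80 min at 37 °C plus 30 min room temperature · Repeats – singlicate, one well per test compound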
M4 PAM = human M4 muscarinic receptor positive allosteric modulators, primary screen, CHO-K1 cells, Fluo-8 calcium fluorescence; Muscarinic acetylcholine receptor M4 (Homo sapiens), P08173; CHO-K1 hM4/Gqi5, ACh EC20; 0% = ACh EC20, 100% = maximal ACh; activation, % at 3 µM; actives 0.4% (n = 360,000); AID 624126, 2012;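 active = activation above its plate's cutoff, the mean activation of sample wells plus 3 SD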
Target sequence (P08173 whole entry, looked up): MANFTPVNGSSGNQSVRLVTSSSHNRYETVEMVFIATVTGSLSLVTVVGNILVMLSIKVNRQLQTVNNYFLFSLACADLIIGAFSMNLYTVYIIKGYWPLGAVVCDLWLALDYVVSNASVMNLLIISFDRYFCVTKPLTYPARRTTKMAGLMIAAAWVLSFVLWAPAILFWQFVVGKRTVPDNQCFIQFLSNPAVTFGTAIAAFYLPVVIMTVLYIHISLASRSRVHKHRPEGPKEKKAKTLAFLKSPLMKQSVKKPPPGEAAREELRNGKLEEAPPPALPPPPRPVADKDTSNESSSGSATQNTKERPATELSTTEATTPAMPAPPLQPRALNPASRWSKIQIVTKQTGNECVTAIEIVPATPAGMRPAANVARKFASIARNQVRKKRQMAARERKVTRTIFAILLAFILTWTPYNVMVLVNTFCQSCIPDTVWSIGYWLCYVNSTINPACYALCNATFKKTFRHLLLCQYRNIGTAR
CHRM5 agonist = human M5 muscarinic receptor agonists, primary screen, CHO-K1 cells, Fluo-8 calcium fluorescence; Muscarinic acetylcholine receptor M5 (Homo sapiens), P08912; CHO-K1 hM5 cells; 0% DMSO wells, 100% maximal acetylcholine response; activation, % at 3 µM; actives 0.19% (n = 360,000); AID 624037, 2012;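 active = activation above the run's mean over test compounds plus 3 SD, cut at about 23% in these data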;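 note: signal is peak over basal fluorescence ratio across the kinetic read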
CHRM5 antagonist = human M5 muscarinic receptor antagonists, primary screen, CHO cells, Fluo-8 calcium fluorescence; inhibition, % at 3 µM; AID 624040, 2012; CHO-hM5 cells, ACh EC80; actives 0.59% (n = 360,000);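 active = inhibition above a per-plate cutoff, the mean of that plate's test compounds plus 3 SD, cut at about 27% in these data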;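 note: 0% = acetylcholine EC80 with DMSO and 100% = DMSO without agonist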
CHRM4 agonist = human M4 muscarinic receptor agonists, primary screen, CHO-K1 cells, Fluo-8 calcium fluorescence. CHO-K1 hM4/Gqi5; vehicle 0%, full acetylcholine response 100%. activation, % at 3 µM. actives 0.14% (n = 360,000). AID 624127, 2012;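 active = activation above the run mean over all test wells plus 3 SD, cut at about 32% in these data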;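 note: peak over basal fluorescence ratio per well then scaled between controls; 0% = DMSO wells and 100% = acetylcholine at EC100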
M4 antag = human M4 muscarinic receptor antagonists, primary screen, CHO cells, Fluo-8 calcium fluorescence. AID 624125, 2012. inhibition, % at 3 µM. CHO-hM4 cells, ACh EC80. Muscarinic acetylcholine receptor M4 (Homo sapiens), P08173. actives 0.73% (n = 360,000);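 active = inhibition above its plate's cutoff, the mean inhibition of sample wells plus 3 SD, cut at about 27% in these data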;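 note: 0% = acetylcholine EC80 with DMSO and 100% = DMSO without agonist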
Numbers without * were called inactive.

Results for O=C(Nc1ccccc1)Nc1cc(OCC(F)(F)F)cc(OCC(F)(F)F)c1 ?
CHRM5 PAM: -18; M4 PAM: -16; CHRM5 agonist: 1; CHRM5 antagonist: 47*; CHRM4 agonist: 12; M4 antag: 10

What do the screens show for `COc1ccccc1NC(=O)c1cc2cc(Br)ccc2cc1O`?
CHRM5 PAM: -18; M4 PAM: -19; CHRM5 agonist: 6; CHRM5 antagonist: 37*; CHRM4 agonist: 33*; M4 antag: 28*

Results for Cc1ccc(NC(=O)c2cc(NC(=O)c3ccco3)ccc2N2CCOCC2)cc1 ?
CHRM5 PAM: -9; M4 PAM: 1; CHRM5 agonist: 1; CHRM5 antagonist: 0; CHRM4 agonist: 8; M4 antag: -2

How did O=C(COC(=O)C1COc2ccccc2O1)NC(=O)Nc1ccc2c(c1)OCCO2 (stereo unspecified) do in these assays?
CHRM5 PAM: 1; M4 PAM: 23*; CHRM5 agonist: 0; CHRM5 antagonist: 0; CHRM4 agonist: 2; M4 antag: 0

What do the screens show for `O=C(NCc1cccs1)c1ccc(N2CCCC2=O)cc1`?
CHRM5 PAM: 22*; M4 PAM: 1; CHRM5 agonist: -2; CHRM5 antagonist: 6; CHRM4 agonist: 1; M4 antag: 13

How did Cc1ccc(C2N(C)c3ccccc3-c3nc4ccccc4n32)o1 (stereo unspecified) do in these assays?
CHRM5 PAM: 3; M4 PAM: 7; CHRM5 agonist: -4; CHRM5 antagonist: 0; CHRM4 agonist: -3; M4 antag: -4

Results for CCOC(=O)C1CCCN(C(=O)Cc2ccc(C)cc2)C1 (stereo unspecified) ?
CHRM5 PAM: 9; M4 PAM: 1; CHRM5 agonist: -3; CHRM5 antagonist: -7; CHRM4 agonist: 0; M4 antag: 8

Results for Cc1ccc(C(=O)OCC(=O)Nc2ccc3c(c2)OCO3)o1 ?
CHRM5 PAM: 20*; M4 PAM: 9; CHRM5 agonist: -6; CHRM5 antagonist: -7; CHRM4 agonist: 1; M4 antag: -1

What do the screens show for `O=C(O)CC1(CC(=O)Nc2ccc(F)cc2F)CCCCC1`?
CHRM5 PAM: 19*; M4 PAM: -4; CHRM5 agonist: 3; CHRM5 antagonist: -1; CHRM4 agonist: 0; M4 antag: 2

What do the screens show for `COc1ccc(Cl)c(-c2cc(C(=O)Nc3ccccc3)[nH]n2)c1`?
CHRM5 PAM: -7; M4 PAM: -5; CHRM5 agonist: 2; CHRM5 antagonist: 4; CHRM4 agonist: 9; M4 antag: 2

Results for O=C(c1ccc(S(=O)(=O)N2CCCCCC2)cc1)N1CCN(c2ccccc2)CC1 ?
CHRM5 PAM: -4; M4 PAM: 0; CHRM5 agonist: -3; CHRM5 antagonist: 28*; CHRM4 agonist: 0; M4 antag: -7

Results for CCCOC(=O)c1ccc(NC(=O)CSC2=Nc3ccccc3C3CC=NN23)cc1 (stereo unspecified) ?
CHRM5 PAM: 6; M4 PAM: 38*; CHRM5 agonist: 1; CHRM5 antagonist: 2; CHRM4 agonist: 1; M4 antag: 14

What do the screens show for `CCOC(=O)C(=O)Cc1cccnn1`?
CHRM5 PAM: 4; M4 PAM: 7; CHRM5 agonist: 6; CHRM5 antagonist: -6; CHRM4 agonist: 0; M4 antag: -3

What do the screens show for `O=C(Nc1ccc(Br)c(C(F)(F)F)c1)c1ccccc1`?
CHRM5 PAM: -16; M4 PAM: -10; CHRM5 agonist: -3; CHRM5 antagonist: 10; CHRM4 agonist: 7; M4 antag: 0

How did Cc1c(CCOC(=O)c2cc([N+](=O)[O-])cc([N+](=O)[O-])c2)sc[n+]1CC(=O)c1ccccc1 do in these assays?
CHRM5 PAM: 4; M4 PAM: -9; CHRM5 agonist: -15; CHRM5 antagonist: 3; CHRM4 agonist: 1; M4 antag: 4

How did COc1ccc(C(=O)CNc2cccc(F)c2)cc1 do in these assays?
CHRM5 PAM: -2; M4 PAM: 4; CHRM5 agonist: 0; CHRM5 antagonist: 3; CHRM4 agonist: 1; M4 antag: -4

What do the screens show for `Cc1ccc(S(=O)(=O)N2CCC(C(=O)NCCCN3CCCC3=O)CC2)cc1`?
CHRM5 PAM: -2; M4 PAM: 1; CHRM5 agonist: 0; CHRM5 antagonist: 21; CHRM4 agonist: 0; M4 antag: -4

What do the screens show for `COC(=O)[C@]12CCCCC=C1N(Cc1ccco1)C(=O)[C@H](CC(=O)NCc1ccccc1)C2`?
CHRM5 PAM: -1; M4 PAM: 10; CHRM5 agonist: 4; CHRM5 antagonist: -4; CHRM4 agonist: 8; M4 antag: -10

What do the screens show for `Cc1cc(=O)n(C)c(=O)n1CCCCCCOc1cccc([N+](=O)[O-])c1`?
CHRM5 PAM: -19; M4 PAM: -38; CHRM5 agonist: 6; CHRM5 antagonist: 21; CHRM4 agonist: 24; M4 antag: 25

What do the screens show for `COCCn1c(=NC(=O)C2COc3ccccc3O2)sc2cc(S(N)(=O)=O)ccc21` (stereo unspecified)?
CHRM5 PAM: -9; M4 PAM: -13; CHRM5 agonist: 4; CHRM5 antagonist: 4; CHRM4 agonist: 13; M4 antag: 2

Results for Cc1cc(C)n2nc(-c3ccc(Br)cc3)cc2n1 ?
CHRM5 PAM: 0; M4 PAM: 18*; CHRM5 agonist: -2; CHRM5 antagonist: -1; CHRM4 agonist: 2; M4 antag: 1

How did CCCc1c(-c2cccc(Cl)c2)ncn1CCc1ccccc1OC do in these assays?
CHRM5 PAM: -22; M4 PAM: -10; CHRM5 agonist: -3; CHRM5 antagonist: 7; CHRM4 agonist: 1; M4 antag: -1

How did COc1cc(C(=O)NNC(=O)CNC(=O)C2CCCCC2)ccc1OC(C)C do in these assays?
CHRM5 PAM: -4; M4 PAM: 4; CHRM5 agonist: 0; CHRM5 antagonist: 10; CHRM4 agonist: 1; M4 antag: -2

Results for CCCCn1c(N)c(N(CC(C)C)C(=O)c2ccc(N3C(=O)c4ccccc4C3=O)cc2)c(=O)[nH]c1=O ?
CHRM5 PAM: -8; M4 PAM: 4; CHRM5 agonist: 0; CHRM5 antagonist: 24; CHRM4 agonist: 1; M4 antag: -4

What do the screens show for `CCOc1ccc(NC(=O)Nc2ccc3nsnc3c2)cc1`?
CHRM5 PAM: -23; M4 PAM: -12; CHRM5 agonist: 6; CHRM5 antagonist: 33*; CHRM4 agonist: 17; M4 antag: 2

How did O=c1c2ccccc2nc2n1CCN2Cc1ccc(Cl)cc1 do in these assays?
CHRM5 PAM: -19; M4 PAM: -14; CHRM5 agonist: 13; CHRM5 antagonist: 29*; CHRM4 agonist: 29; M4 antag: 10

High-throughput results: PubChem BioAssay, The Scripps Research Institute Molecular Screening Center
